Screening data as filed in PubChem BioAssay.
Hits are enriched below; roughly 3.3% of the tested compounds scored in any of these assays.
PMI activator – phosphomannose isomerase (human) activation. P34949. purified human PMI, coupled resazurin fluorescence, 20 min; hits give high values; 1 = vehicle control, 0 substrate-free wells. activation factor at 20 µM. 0.005% of 190,000 active. AID 1214;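 active means activation factor of 2 or more at 20 µM, relative to plate controls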
PMI act hi M6P – activators of human phosphomannose isomerase at near-saturating mannose 6-phosphate | AID 1216 | activation factor at 20 µM | coupled PMI enzyme assay, resazurin fluorescence, 20 min; hits give high values; 1 = untreated enzyme, 0 = substrate-free blank | P34949 | 0.34% of 190,000 active;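 active means activation factor of 2 or more at 20 µM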
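Test system – human PMI in coupled enzyme assay · Timing – 20 min incubation at room temperature · Detection – Diaphorase-driven resazurin-to-resorufin fluorescence, excitation 544, emission 590 nm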
KCC2 mod – modulates chloride dependent transport by human KCC2. Q9H2X9. KCC2 cells, thallium flux FluoZin-2 fluorescence. B-score of Tl+ flux slope (higher = more flux/activation; lower = inhibition) at 10 µM. 2.2% of 190,000 active. AID 1456;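 active means thallium flux slope and its plate-corrected score both differing from the plate sample mean at a set confidence after two filtering rounds, in either direction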;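 further: slope of fluorescence scaled to starting intensity during 10 to 20 s after thallium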
ROMK mod – modulates human ROMK potassium channel activity. P48048. Tet-inducible ROMK, thallium flux fluorescence; actives lie on both sides. B-score at 10 µM. 2% of 130,000 active. AID 1918;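 active means signal ratio slope over the read window, or its plate-corrected B-score, at least 3 SD from the plate mean, either direction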;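 further: B-score of the F/F0 ratio slope over 7 to 12 s after thallium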
Target sequence (P48048 whole entry, looked up): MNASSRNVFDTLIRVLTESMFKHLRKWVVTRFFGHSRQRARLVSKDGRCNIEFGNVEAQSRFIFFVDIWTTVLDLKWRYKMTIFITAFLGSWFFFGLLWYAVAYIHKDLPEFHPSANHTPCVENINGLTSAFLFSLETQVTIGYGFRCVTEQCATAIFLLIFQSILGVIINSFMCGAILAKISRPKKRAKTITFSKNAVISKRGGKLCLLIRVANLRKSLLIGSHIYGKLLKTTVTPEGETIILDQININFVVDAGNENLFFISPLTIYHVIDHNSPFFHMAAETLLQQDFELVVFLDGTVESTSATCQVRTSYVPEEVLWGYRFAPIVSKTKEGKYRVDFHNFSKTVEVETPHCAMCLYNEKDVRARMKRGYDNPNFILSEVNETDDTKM
ABCG2 block – inhibitors of human ABCG2 transporter, ABCB1 counter-screen | IgMXP3 cells, JC-1 efflux, flow cytometry | 0.1% of 190,000 active | inhibition, % at 6.6 µM | AID 1325 | Q9UNQ0;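 active means inhibition above 80%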;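 further: 0% = DMSO and 100% = nicardipine control wells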
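Read-out basis: Efflux inhibition in percent versus controls | Test system: ABCG2 IgMXP3 and barcoded ABCB1 CCRF-Adr cell mix | Quantity: 3 million cells/mL in well | Schedule: 10 min at 25 °C | Control set: Nicardipine as high control, DMSO as low control | Reagent: JC-1 as fluorescent efflux pump substrate | Signal: Flow cytometry of retained JC-1 fluorescence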
ABCB1 inh – blocks JC-1 efflux by human ABCB1 transporter; P08183; CCRF-Adr cells, flow cytometry; inhibition, % at 6.6 µM; 0.067% of 190,000 active; AID 1326; in the data active means inhibition above about 40%;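 further: 0% = vehicle and 100% = reference inhibitor; higher value means more JC-1 retained so stronger ABCB1 efflux block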
ROMK retest – human ROMK channel modulation, retest confirmation; 54% of 3,000 active; normalized thallium flux (F/F0 slope) at 10 µM; shares compounds with ROMK mod; ROMK thallium flux, fluorescence ratio; hits give low values;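 active means Flux at 10 µM at least 3 SD below or above vehicle control mean in one or both replicates; inconclusive means no clear call, values can overlap the other calls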
The depositor's hits bear a star; ? = inconclusive; . = no result given.

SMILES	PMI activator	PMI act hi M6P	KCC2 mod	ROMK mod	ABCG2 block	ABCB1 inh	ROMK retest
CC(=O)c1ccc(N2CCN(C(=O)Cn3c(=S)[nH]c4ncccc4c3=O)CC2)cc1	1	1	1.6	-0.006	1	0	.
Cc1ccc2[nH]c(=O)c(COC(=O)c3cccs3)cc2c1	0.9	0.9	0.9	-0.055	3	0	.
C=CCN1C=CC(=CC=C(C#N)C#N)C=C1	.	.	-5.3	-7.5*	.	.	0.034*
CCCn1c(=N)n(CCOCCOCCn2c(=N)n(CCC)c3ccccc32)c2ccccc21	.	.	-0.012	-3.1	.	.	.
O=c1c2ccccc2sn1-c1ccccc1	0.1	0.4	0.27	-1.7	0	0	.
CCOc1ccccc1CNCCOC	1.1	1	0.92	0.9	6	0	.
N=C1/C(=C/c2cccn2Cc2ccc(Cl)cc2)C(=O)N=C2SC=CN12	0.8	0.9	1.2	-0.098	-1	1	.
O=Cc1s/c(=N\S(=O)(=O)c2ccccc2)n(CCCCl)c1Cl	1	1	-2.6	-6.1*	2	1	0.043*
COc1ccc(NC(=O)CN(c2cc(C)cc(C)c2)S(=O)(=O)c2c(C)n[nH]c2C)cc1	0.9	1	-0.49	.	5	1	.
COCCNS(=O)(=O)c1ccc(-c2ccc(S(=O)(=O)NCCOC)cc2)cc1	1.1	1	-0.017	.	1	0	.
CCCCCCCCNC(=O)/C(C#N)=C/c1ccc(SC)cc1	0.9	0.8	0.029	-0.02	27	4	.
O=C(COC(=O)c1cc(=O)[nH]c(=O)[nH]1)Nc1cccc(S(=O)(=O)N2CCCCC2)c1	1	1	0.16	-0.35	6	1	.
COc1ccc(CCNC(=O)C(=O)N2CCCCC2)cc1OC	1.1	1.1	0.37	.	1	0	.
COc1ccc(-c2cnc3n2CCCCC3)cc1	.	.	0.032	.	.	.	.
CCSc1ncnc2c1sc1nc(-c3ccco3)c3c(c12)CC(C)(C)OC3	0.9	0.9	0.0037	.	-2	-7	0.08
N#CC1=C(N)C(C#N)(C#N)[C@H](c2ccncc2)[C@H]2CC3(CC=C12)OCCO3	1	0.6	-0.012	-3.8*	2	0	?
COc1ccc(OCc2nnc(SC(C)C(=O)Nc3nccs3)n2-c2ccccc2)cc1 (configuration not stated)	0.8	0.9	1.2	-0.087	3	3	.
O=C(CN1CCC(c2nc3ccccc3s2)CC1)NCc1cccs1	0.9	1	-0.78	.	-1	1	0.06*
CCSc1nccc(-c2nn(-c3ccc(C)cc3)ccc2=O)n1	0.9	1	.	3.1*	.	.	0.088
Cc1ccc2c(c1)S/C(=C/c1ccc[n+](CCO)c1)N2C	0.9	0.9	0.17	-0.9	2	0	.
O=C(CN1CCC(NC(=O)Nc2ccccc2-c2ccccc2)CC1)NCc1ccco1	1	1	0.5	1.4	4	0	.
Cc1cccc(-c2nc(CSc3nc4c(c(=O)[nH]3)CCC4)c(C)o2)c1	0.9	0.8	-3.1	-0.29	1	1	.
O=C(C1CCCO1)N1N=C(c2ccc(Br)cc2)CC1c1ccco1 (configuration not stated)	1	1	-0.62	-3.4*	35	1	0.058*
Fc1ccc(Nc2nnc(C(F)(F)F)s2)cc1Cl	.	.	.	.	.	.	0.062*
Cc1c(N=Cc2cc(Br)cc(Br)c2O)cccc1C(=O)O	1.1	0.7	-0.9	3.4*	-2	0	0.1*
SMILES	PMI activator	PMI act hi M6P	KCC2 mod	ROMK mod	ABCG2 block	ABCB1 inh	ROMK retest
CCOc1cc(C2C(C#N)=C(N)OC(C)=C2C(C)=O)c(Br)c(Br)c1OC(C)C (configuration not stated)	1.1	0.8	-0.52	-3.6*	2	0	0.079
CCc1cc2c(nc1CC)CCN(CC/C(C)=N/OC[C@H]1O[C@H](c3ccccc3)C=C[C@@H]1Oc1ccc(OC)cc1)C2	1	0.9	-0.29	-4.7*	0	7	0.054*
CC(=O)NNC(=S)NC(=O)C(c1ccccc1)c1ccccc1	1	1.1	-1.4	-1.6	-1	0	.
COCCNC(=O)c1ccccc1NC(=O)c1ccccc1SC	0.7	0.8	0.56	3.2*	1	0	0.084
COc1ccccc1N1CCN(C2CCN(C3CCC(c4ccccc4)CC3)CC2)CC1 (configuration not stated)	1.1	1	0.28	-3.1*	-1	1	0.061*
O=C(CN(C1CCCCC1)S(=O)(=O)c1ccc(F)cc1)Nc1ccc2c(c1)OCO2	1	1	1.1	-3.3*	13	1	0.064*
CC(C)(C)C(=O)NNC(=O)c1cc(C(C)(C)C)nn1Cc1ccccc1	.	.	0.53	-0.35	.	.	.
O=C1ON=C(c2cccc([N+](=O)[O-])c2)/C1=C/c1ccc(O)cc1	1.1	1.1	-0.18	-4.6*	0	0	0.065*
O=C(Nc1nnc(C2CC2)s1)C1CC(=O)N(c2ccc3c(c2)OCCO3)C1 (configuration not stated)	0.9	1	-0.58	0.43	0	0	.
CCOCc1nnc(NC(=O)c2c(OC)cccc2OC)s1	0.9	1	.	3.3*	0	0	?
O=C(c1ccc([N+](=O)[O-])cc1)N1CCSC1c1ccc(Cl)cc1 (configuration not stated)	0.8	0.9	-0.4	-3.3*	12	3	?
O=C(CCCN1C(=O)c2ccccc2C1=O)OC1CSCC1NC(=O)c1ccccc1 (configuration not stated)	1	1	0.046	.	0	0	.
COc1ccc2[nH]c(=O)c(CN(CCc3ccccc3)Cc3nnnn3CC3CCCO3)cc2c1 (configuration not stated)	1.2	1.3	0.09	.	10	1	.
CCOC(=O)N1CCC(n2c(SCC(=O)NCCC3=CCCCC3)nc3ccccc3c2=O)CC1	0.9	1	-0.5	-7*	5	6	?
CCOC(=O)c1c(-c2ccc(-c3ccccc3)cc2)csc1NC(=O)C1C2CCC(O2)C1C(=O)O (configuration not stated)	1	0.8	.	.	0	0	0.11*
COc1cccc(CN2C(=O)c3cccc(N)c3C2=O)c1	1.1	1	0.35	-2.1*	19	1	0.057*
CC(NCc1ccc2c(c1)OCO2)C(=O)NC1CCCc2ccccc21 (configuration not stated)	0.9	0.9	0.11	-0.79	1	0	.
Cc1cc(C(=O)CN2C(=O)NC(C)(c3cccc(Br)c3)C2=O)c(C)n1Cc1ccco1 (configuration not stated)	1	1	0.64	.	1	0	?
